The subject of assay [1] is Mus musculus. Kind of assay: Anti-obesity activity in C57BL/6 mouse supplemented with normal chow diet assessed as effect on random blood glucose at 20 mg/kg/day, ip administered for 1 week. Type of assay: functional, organism-based. The conditions noted are these: time 1.0 weeks. The method in brief: (§1)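 8-week-old male C57BL/6 mice on normal chow, ip 20 mg·kg−1·day−1 for 7 days. Blood glucose measured randomly fed or after 6 h or 16 h fasting, as the line states. Mean ± SEM, n = 5–9.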

The subject of assay [2] is Hepatocyte. In words: Inhibition of lipogenesis in mouse primary hepatocytes assessed as decrease in FASN mRNA expression at 3 uM in presence of 100 nM insulin and 5 to 25 mM glucose measured after 18 hrs by RT-qPCR assay. Type of assay: functional, cell-based. The method in brief: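 Primary hepatocytes isolated from C57BL/6 mice by two-step perfusion. Cells incubated 18 h with 3 μM inhibitor, with 0 or 100 nM insulin and 5 or 25 mM glucose. Transcripts quantified by SYBR Green RT-qPCR after Trizol RNA extraction; proteins by western blot of lysates. Mean ± SEM.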

The target in assay [3] is T1, CREB-binding protein/Histone acetyltransferase p300 (Homo sapiens) (UniProt Q09472+Q92793). In words: Inhibition of CBP/p300 in human HepG2 cells stimulated with 100 uM 8-Br-cAMP assessed as induction of FOXO1 deacetylation at 3 uM measured after 6 hrs. Type of assay: cell-based. Put shortly: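 HepG2 cells given 3 μM compound and 100 μM 8-Br-cAMP for 6 h. Endogenous FOXO1 immunoprecipitated and its acetylation detected by immunoblot.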
T1 sequence (Q09472 whole entry, looked up): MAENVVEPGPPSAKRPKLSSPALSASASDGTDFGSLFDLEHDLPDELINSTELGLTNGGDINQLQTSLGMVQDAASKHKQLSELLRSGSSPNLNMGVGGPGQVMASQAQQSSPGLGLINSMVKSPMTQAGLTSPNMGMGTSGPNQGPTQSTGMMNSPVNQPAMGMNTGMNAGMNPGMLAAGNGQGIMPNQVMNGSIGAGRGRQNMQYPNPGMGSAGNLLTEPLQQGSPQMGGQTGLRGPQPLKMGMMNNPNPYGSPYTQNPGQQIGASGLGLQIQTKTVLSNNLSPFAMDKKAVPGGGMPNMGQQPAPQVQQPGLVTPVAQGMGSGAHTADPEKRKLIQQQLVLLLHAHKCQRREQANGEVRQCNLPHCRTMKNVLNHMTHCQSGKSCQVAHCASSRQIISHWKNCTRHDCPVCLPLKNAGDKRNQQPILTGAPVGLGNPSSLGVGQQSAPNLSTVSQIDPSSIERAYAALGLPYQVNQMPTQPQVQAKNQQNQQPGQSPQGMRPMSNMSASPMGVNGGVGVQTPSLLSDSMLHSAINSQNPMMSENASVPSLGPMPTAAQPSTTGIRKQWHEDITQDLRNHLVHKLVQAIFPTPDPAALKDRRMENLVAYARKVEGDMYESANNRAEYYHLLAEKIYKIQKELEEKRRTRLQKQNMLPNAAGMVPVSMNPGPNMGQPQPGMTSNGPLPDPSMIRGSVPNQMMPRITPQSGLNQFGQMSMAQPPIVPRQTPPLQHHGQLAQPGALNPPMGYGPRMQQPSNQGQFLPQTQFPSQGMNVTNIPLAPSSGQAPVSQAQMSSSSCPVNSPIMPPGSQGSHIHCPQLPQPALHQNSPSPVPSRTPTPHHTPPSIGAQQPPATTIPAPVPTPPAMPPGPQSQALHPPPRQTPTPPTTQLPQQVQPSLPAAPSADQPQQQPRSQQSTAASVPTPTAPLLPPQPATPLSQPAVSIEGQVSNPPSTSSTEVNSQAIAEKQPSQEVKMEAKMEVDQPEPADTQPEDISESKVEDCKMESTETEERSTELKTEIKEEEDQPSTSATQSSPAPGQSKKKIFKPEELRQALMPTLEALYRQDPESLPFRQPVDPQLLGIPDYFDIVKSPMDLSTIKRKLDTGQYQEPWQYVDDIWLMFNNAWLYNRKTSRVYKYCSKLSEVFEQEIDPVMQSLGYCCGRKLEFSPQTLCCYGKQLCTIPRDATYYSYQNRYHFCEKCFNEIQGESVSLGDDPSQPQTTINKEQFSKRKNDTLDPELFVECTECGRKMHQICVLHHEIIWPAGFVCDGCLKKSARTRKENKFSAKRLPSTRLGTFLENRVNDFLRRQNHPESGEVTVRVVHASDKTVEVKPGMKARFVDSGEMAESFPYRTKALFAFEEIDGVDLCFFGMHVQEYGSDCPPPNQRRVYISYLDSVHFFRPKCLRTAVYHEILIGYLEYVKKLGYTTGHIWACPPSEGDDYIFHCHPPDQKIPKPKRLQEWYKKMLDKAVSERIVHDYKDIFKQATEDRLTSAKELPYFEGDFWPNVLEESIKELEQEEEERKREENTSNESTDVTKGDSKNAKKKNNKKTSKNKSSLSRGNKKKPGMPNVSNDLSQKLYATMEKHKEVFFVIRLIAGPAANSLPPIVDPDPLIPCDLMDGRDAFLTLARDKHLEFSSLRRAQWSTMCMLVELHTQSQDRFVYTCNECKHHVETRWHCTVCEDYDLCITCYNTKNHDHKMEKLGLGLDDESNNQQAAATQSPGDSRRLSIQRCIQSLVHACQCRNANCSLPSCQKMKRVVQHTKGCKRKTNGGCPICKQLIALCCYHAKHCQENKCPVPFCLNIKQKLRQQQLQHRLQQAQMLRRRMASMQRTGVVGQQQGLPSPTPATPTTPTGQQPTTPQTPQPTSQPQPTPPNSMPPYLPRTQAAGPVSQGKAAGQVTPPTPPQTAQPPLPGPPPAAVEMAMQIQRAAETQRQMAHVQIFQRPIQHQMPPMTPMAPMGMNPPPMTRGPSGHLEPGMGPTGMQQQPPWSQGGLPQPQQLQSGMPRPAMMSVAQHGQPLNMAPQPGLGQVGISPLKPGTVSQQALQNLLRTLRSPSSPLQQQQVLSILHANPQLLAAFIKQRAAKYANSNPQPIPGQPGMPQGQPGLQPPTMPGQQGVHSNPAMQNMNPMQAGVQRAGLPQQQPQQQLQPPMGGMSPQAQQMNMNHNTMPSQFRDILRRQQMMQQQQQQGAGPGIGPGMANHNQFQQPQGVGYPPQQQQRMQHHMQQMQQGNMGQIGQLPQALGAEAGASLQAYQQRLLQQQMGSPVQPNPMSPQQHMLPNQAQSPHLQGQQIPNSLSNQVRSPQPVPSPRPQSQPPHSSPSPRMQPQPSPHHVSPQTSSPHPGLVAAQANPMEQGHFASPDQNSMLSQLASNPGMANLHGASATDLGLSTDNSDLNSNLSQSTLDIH
T1 sequence (Q92793 whole entry, looked up): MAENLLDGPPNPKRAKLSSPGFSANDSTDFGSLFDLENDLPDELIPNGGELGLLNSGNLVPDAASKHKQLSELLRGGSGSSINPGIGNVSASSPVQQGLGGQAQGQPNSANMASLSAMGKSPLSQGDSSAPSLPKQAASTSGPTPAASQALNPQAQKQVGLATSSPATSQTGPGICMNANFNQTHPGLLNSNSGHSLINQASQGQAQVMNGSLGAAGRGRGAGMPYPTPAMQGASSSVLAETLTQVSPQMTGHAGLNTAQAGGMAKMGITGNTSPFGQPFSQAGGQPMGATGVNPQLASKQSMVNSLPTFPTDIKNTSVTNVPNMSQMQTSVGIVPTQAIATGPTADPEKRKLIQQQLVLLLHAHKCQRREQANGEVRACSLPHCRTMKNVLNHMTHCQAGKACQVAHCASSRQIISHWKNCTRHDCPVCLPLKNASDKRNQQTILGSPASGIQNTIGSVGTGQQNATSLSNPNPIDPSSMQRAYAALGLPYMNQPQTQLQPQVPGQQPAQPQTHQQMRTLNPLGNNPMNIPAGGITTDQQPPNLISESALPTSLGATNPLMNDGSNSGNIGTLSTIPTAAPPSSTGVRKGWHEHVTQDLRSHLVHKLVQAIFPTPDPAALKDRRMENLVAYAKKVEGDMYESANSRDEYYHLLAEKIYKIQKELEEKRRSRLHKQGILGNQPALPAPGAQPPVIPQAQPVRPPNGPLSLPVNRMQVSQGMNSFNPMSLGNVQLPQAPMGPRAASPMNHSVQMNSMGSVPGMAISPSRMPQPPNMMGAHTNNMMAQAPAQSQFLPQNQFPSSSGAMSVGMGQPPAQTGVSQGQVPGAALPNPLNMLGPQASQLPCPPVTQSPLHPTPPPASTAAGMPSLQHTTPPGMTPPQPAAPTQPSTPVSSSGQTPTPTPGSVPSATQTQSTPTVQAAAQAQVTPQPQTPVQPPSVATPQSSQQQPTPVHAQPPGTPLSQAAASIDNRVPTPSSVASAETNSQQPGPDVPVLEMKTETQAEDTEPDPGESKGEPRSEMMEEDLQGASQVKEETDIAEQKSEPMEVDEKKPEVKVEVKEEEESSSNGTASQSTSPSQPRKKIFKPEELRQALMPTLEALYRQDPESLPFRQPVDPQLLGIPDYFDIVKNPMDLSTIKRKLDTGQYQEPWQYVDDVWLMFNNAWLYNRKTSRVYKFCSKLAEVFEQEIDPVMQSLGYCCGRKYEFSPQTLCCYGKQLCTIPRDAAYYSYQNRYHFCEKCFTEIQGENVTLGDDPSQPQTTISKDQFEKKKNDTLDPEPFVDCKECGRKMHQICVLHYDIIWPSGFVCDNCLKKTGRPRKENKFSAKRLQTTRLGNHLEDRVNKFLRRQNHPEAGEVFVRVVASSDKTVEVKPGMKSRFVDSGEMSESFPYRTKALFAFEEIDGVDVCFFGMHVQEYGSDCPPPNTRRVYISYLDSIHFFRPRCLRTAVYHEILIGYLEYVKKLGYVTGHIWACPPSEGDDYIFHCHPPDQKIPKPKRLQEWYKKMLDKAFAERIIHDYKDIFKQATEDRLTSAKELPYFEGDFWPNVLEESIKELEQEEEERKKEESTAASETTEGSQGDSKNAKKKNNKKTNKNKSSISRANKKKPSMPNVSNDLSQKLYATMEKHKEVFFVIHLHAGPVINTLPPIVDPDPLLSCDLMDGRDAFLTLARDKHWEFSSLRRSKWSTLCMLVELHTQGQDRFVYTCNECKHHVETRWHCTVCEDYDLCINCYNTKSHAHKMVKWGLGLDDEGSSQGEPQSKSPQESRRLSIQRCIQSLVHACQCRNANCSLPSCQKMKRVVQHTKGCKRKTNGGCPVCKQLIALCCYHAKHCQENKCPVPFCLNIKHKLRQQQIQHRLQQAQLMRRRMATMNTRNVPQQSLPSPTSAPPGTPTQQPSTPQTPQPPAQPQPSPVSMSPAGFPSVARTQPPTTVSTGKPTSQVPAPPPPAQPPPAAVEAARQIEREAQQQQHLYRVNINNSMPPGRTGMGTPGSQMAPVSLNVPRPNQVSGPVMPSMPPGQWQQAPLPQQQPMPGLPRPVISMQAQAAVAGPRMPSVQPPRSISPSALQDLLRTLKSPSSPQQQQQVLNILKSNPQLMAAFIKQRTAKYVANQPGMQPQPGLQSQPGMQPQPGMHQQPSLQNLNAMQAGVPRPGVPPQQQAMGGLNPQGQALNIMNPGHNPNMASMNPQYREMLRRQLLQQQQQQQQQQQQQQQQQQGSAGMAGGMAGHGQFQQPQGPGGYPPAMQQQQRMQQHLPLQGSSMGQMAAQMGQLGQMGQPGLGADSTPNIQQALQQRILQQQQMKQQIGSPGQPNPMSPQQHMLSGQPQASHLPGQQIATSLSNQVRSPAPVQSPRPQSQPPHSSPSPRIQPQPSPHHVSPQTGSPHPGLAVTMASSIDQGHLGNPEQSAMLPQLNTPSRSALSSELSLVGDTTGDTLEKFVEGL

Assay [4] has as its target T1, CREB-binding protein/Histone acetyltransferase p300 (Homo sapiens). In words: Inhibition of CBP/p300 in mouse primary hepatocytes stimulated with 100 uM 8-Br-cAMP assessed as effect on COP1 protein expression at 3 uM measured after 12 hrs by western blot analysis. The conditions noted are these: Primary hepatocyte. Type of assay: cell-based. For orientation: A western blot detects proteins with antibodies after separation by electrophoresis.

Assay [5] concerns Mus musculus. In words: Inhibition of lipogenesis in C57BL/6 mouse supplemented with normal chow diet assessed as decrease in ChREBP mRNA expression at 20 mg/kg/day, ip administered for 1 week measured by RT-qPCR assay. Type of assay: functional, organism-based. The conditions noted are these: time 1.0 weeks. Put shortly: (§2)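 Eight-week-old male C57BL/6 mice on normal chow were given 20 mg·kg−1·day−1 ip daily for 7 days or vehicle. Epididymal WAT was collected. Lipogenic, adipogenic and fatty-acid-oxidation transcripts were quantified by Trizol extraction and SYBR Green RT-qPCR. FAS, ACC, PPARγ and C/EBPα protein were assessed by western blot. n = 5–9; mean ± SEM.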

Assay [6] deals with Mus musculus. In words: Anti-obesity activity in 16 hrs fasted C57BL/6 mouse supplemented with normal chow diet assessed as decrease in fasting blood glucose at 20 mg/kg/day, ip administered for 1 week. Type of assay: functional, organism-based. The conditions noted are these: time 1.0 weeks. Put shortly: as §1
For assay [7], the system named is Adipocyte. In words: Inhibition of lipogenesis in mouse adipocytes isolated stromal vascular cells assessed as decrease in FAS protein expression measured after 24 hrs by western blot analysis. Type of assay: functional, cell-based.
For assay [8], the system named is Hepatocyte. In words: Inhibition of glucogenesis in mouse primary hepatocytes stimulated with 100 uM 8-Br-cAMP assessed as effect on FOXO1 mRNA expression at 3 uM measured after 8 hrs by RT-qPCR assay. Type of assay: functional, cell-based. Put shortly: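 Primary mouse hepatocytes treated with 3 μM compound and 100 μM 8-Br-cAMP for 8 h. Trizol RNA, SYBR Green RT-qPCR of the named transcript. Mean ± SEM, three independent experiments.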

In assay [9] the test system is HepG2. Kind of assay: Inhibition of glucogenesis in human HepG2 cells stimulated with 8-Br-cAMP at 3 uM assessed as effect on increased CRE luciferase activity. Type of assay: functional, cell-based. Put shortly:
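HepG2 cells treated with 3 μM compound; CRE reporter activity measured. Mean ± SEM, three independent experiments.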

The subject of assay [10] is Hepatocyte. Kind of assay: Inhibition of glucogenesis in mouse primary hepatocytes stimulated with 100 uM 8-Br-cAMP assessed as effect on pAMPK protein expression at 3 uM measured after 1 hr by western blot analysis. Type of assay: functional, cell-based. The method in brief: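 Primary hepatocytes from C57BL/6 mice, isolated by two-step perfusion, were co-treated with 3 μM A-485 and 100 μM 8-Br-cAMP for 1 h. Phospho-CREB, phospho-AMPK and phospho-TORC2 were detected by western blot of cell lysates. Three independent experiments; mean ± SEM.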

Assay [11] relates to Mus musculus. Kind of assay: Inhibition of lipogenesis in C57BL/6 mouse supplemented with high-fat diet assessed as decrease in ACC mRNA expression at 20 mg/kg/day, ip administered for 1 week measured by RT-qPCR assay. Type of assay: functional, organism-based. The conditions noted are these: time 1.0 weeks. Put shortly: (§3)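 Male C57BL/6 mice were fed high-fat diet for 14 weeks from 5 weeks of age, then injected ip with 20 mg·kg−1·day−1 for 7 days or given vehicle. Epididymal and inguinal WAT were weighed, examined by H&E, and analysed. Transcripts were measured by Trizol/SYBR Green RT-qPCR; proteins by western blot. n = 5–9; mean ± SEM.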
Background: Quantitative PCR measures a nucleic acid by following its amplification.

The subject of assay [12] is Mus musculus. Kind of assay: Inhibition of lipogenesis in C57BL/6 mouse supplemented with high-fat diet assessed as decrease in FASN mRNA expression at 20 mg/kg/day, ip administered for 1 week measured by RT-qPCR assay. Type of assay: functional, organism-based. Particulars: time 1.0 weeks. The method in brief:
as §3

Assay [13] concerns Mus musculus. In words: Inhibition of lipogenesis in C57BL/6 mouse supplemented with normal chow diet assessed as effect on MCAD mRNA expression at 20 mg/kg/day, ip administered for 1 week measured by RT-qPCR assay. Type of assay: functional, organism-based. Particulars: time 1.0 weeks. The method in brief: as §2
The subject of assay [14] is Mus musculus. In words: Inhibition of lipogenesis in C57BL/6 mouse supplemented with high-fat diet assessed as decrease in C/EBPalpha protein expression at 20 mg/kg/day, ip administered for 1 week measured measured by western blot analysis. Type of assay: functional, organism-based. Particulars: time 1.0 weeks. The method in brief: as §3
The subject of assay [15] is Mus musculus. Kind of assay: Anti-obesity activity in 16 hrs fasted C57BL/6 mouse supplemented with normal chow diet assessed as decrease in blood glucose level at 20 mg/kg/day, ip administered for 1 week measured after 15 to 30 mins by pyruvate tolerance test. Type of assay: functional, organism-based. Particulars: time 1.0 weeks. The method in brief:
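Normal-chow male C57BL/6 mice (8 weeks old) dosed ip at 20 mg·kg−1·day−1 for 7 days. Pyruvate tolerance test: 16 h fast, then pyruvate 2 g/kg body weight ip, blood glucose followed over time. Mean ± SEM, n = 5–9.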

Assay [16] concerns Mus musculus. In words: Inhibition of hepatic lipogenesis in C57BL/6 mouse supplemented with normal chow diet assessed as effect on CPT1alpha mRNA expression at 20 mg/kg/day, ip administered for 1 week measured by RT-qPCR assay. Type of assay: functional, organism-based. Particulars: time 1.0 weeks. The method in brief: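 Normal-chow male C57BL/6 mice, 8 weeks old, were injected ip at 20 mg·kg−1·day−1 daily for 7 days or given vehicle. Liver RNA was extracted with Trizol, and fatty-acid-oxidation gene transcripts were quantified by SYBR Green RT-qPCR. n = 5–9; mean ± SEM.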

Assay [17] relates to Mus musculus. In words: Inhibition of lipogenesis in C57BL/6 mouse supplemented with normal chow diet assessed as decrease in C/EBPalpha protein expression at 20 mg/kg/day, ip administered for 1 week measured measured by western blot analysis. Type of assay: functional, organism-based. Particulars: time 1.0 weeks. Put shortly: as §2
The subject of assay [18] is Mus musculus. In words: Inhibition of hepatic lipogenesis in C57BL/6 mouse supplemented with high fat diet assessed as decrease in triglyceride level at 20 mg/kg/day, ip administered for 1 week. Particulars: time 1.0 weeks. Type of assay: functional, organism-based. The method in brief:
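Male C57BL/6 mice received ip A-485 at 20 mg·kg−1·day−1 for 7 days, versus vehicle. NCD mice were 8 weeks old. HFD mice had been on high-fat diet for 14 weeks from 5 weeks of age. Liver triglyceride and total cholesterol content was determined. n = 5–9; mean ± SEM.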

Calls of active or inactive are those of the source. No cut-off for these calls is given here.

With `CNC(=O)Nc1ccc2c(c1)CCS21OC(=O)N(CC(=O)N(Cc2ccc(F)cc2)[C@@H](C)C(F)(F)F)C1=O` (stereo partly drawn), in assay [1], the outcome was inactive. The inhibition entry in assay [2], in assay [3], in assay [5], in assay [7], in [11] and in assay [12] was “Active” in each case. Moreover, the inhibition result in assay [14], in [17] and in assay [18] was “Active” throughout. For the same compound, the inhibition result in assay [4], in [8], in assay [9], in assay [10], in assay [13] and in assay [16] was “inactive” throughout. The outcome in assay [6] and in assay [15] was Active.

Source of the values: ChEMBL document CHEMBL5674890, “Selective inhibition of CBP/p300 HAT by A-485 results in suppression of lipogenesis and hepatic gluconeogenesis” (Cell Death Dis, 2020).
